Compounds with a hit are over-represented: about 3.5% of the library has one in this group of screens.
RGS4 block – RGS4 inhibitors, primary screen, cell-based, HEK293 M3R inducible RGS4, calcium flux | Fluo-4 calcium flux; stronger effect = higher value; triggered by carbachol at its EC20 | B-score at 10 µM | Regulator of G-protein signaling 4 (Homo sapiens), P49798 | 0.45% of 310,000 active;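 active = B-score, a plate-corrected calcium signal, over three deviations above library mean, with baseline fluorescence within five deviations of library mean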;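 also: RGS4 expression induced by doxycycline in cells with stable M3 receptor; B-score is computed from the integrated fluorescence ratio over baseline after carbachol; higher B-score means a larger calcium signal and so more RGS4 inhibition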
Target sequence (P49798 whole entry, looked up): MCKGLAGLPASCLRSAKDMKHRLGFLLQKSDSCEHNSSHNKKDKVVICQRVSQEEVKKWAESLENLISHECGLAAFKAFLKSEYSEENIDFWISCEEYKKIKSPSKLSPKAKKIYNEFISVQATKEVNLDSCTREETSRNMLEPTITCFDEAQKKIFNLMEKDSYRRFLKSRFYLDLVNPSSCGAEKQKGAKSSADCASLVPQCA
MrgX1 antag – antagonists of human MrgX1 receptor, primary screen, HEK293 cells, Fluo-4 calcium flux; B-score at 10 µM; 1.3% of 310,000 active; BAM8-22 antagonism; stronger effect = lower value;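 active = calcium-response B-score plate-corrected more than 3 library SD below zero, starting fluorescence within 5 deviations, no agonist response on first addition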;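 also: peak minus trough fluorescence over baseline after final BAM8-22 challenge near maximal dose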
Target sequence (Q96LB2 whole entry, looked up): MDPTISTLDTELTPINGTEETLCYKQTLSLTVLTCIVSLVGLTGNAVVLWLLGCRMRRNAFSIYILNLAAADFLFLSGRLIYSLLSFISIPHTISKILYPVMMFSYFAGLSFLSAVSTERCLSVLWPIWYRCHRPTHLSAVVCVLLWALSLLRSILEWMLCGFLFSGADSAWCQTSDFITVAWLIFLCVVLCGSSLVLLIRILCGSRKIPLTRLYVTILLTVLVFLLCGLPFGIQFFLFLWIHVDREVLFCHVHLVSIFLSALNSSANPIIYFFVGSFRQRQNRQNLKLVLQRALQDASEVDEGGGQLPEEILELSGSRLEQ
MrgX1 agonist – agonists of human MrgX1 receptor, primary screen, HEK293 cells, Fluo-4 calcium flux; Mas-related G-protein coupled receptor member X1 (Homo sapiens), Q96LB2; Fluo-4 calcium fluorescence, agonist mode; stronger effect = higher value; AID 588627, 2011; B-score at 10 µM; 0.44% of 310,000 active;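 active = calcium response B-score plate-corrected fluorescence ratio at least 3 library SD, with starting fluorescence B-score inside 5 SD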
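Test system: HEK293 cells stably expressing human MrgX1 receptor; Input: fifteen thousand cells per well; Dosing: compound delivered in addition one of three; Schedule: overnight seeding, then 1 h dark dye loading; Technique: Fluo-4 NW calcium fluorescence; Measure: B-scored fluorescence response ratio; Controls: positive and negative controls per plate.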
MrgX1 PAM – positive allosteric modulators of MrgX1, primary screen, HEK293 cells, Fluo-4 calcium flux. B-score at 10 µM. 0.63% of 310,000 active. AID 588675, 2011. FDSS; stronger effect = higher value;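 active = plate-corrected calcium response at least 3 library SD above typical, normal starting fluorescence, not activating the receptor alone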;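 also: compound read alongside a low EC10 to EC30 dose of BAM8-22 agonist; peak minus trough fluorescence over baseline measured at the second addition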
RGS4 pot – RGS4 potentiators or activators, primary screen, cell-based, HEK293 M3R inducible RGS4, calcium flux | carbachol calcium flux Fluo4; stronger effect = lower value | B-score at 10 µM | 0.92% of 310,000 active;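 active = B-score of the integrated calcium signal more than 4 SD below the library mean, with starting fluorescence not abnormally high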;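 also: negative B-score means reduced calcium response which marks RGS4 activation or potentiation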
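Reagent: ECmax carbachol challenge; Test system: M3R-expressing HEK293 line, RGS4 induced by doxycycline; Schedule: overnight RGS4 induction, 30 min dye load 37 °C, 20 min compound RT; Detection: calcium dye Fluo4 fluorescence; Read-out: Agonist-evoked peak-minus-minimum fluorescence over baseline, integrated ratio, B score.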
MrgX1 PAM conf – MrgX1 positive allosteric modulators, duplicate retest, confirmation, HEK293 cells, Fluo-4 calcium flux; shares compounds with MrgX1 PAM; Fluo-4 calcium fluorescence, FDSS; activation (ratio percentage), % at 10 µM; 13% of 1,200 active; AID 602413, 2012;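 active = ratio at least 3 SD above the weak peptide control, stable starting fluorescence, no direct agonism earlier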;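 also: compound followed by low BAM8-22 agonist challenge near EC20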
HEK293 Ca flux – nonspecific calcium signal in parental HEK293, confirmation, counter-screen for MrgX1 antagonist project, parental HEK293 cells, Fluo-4 calcium flux | Fluo-4 calcium fluorescence, FDSS | shares compounds with MrgX1 antag | AID 624111, 2012 | 2% of 4,000 active | fluorescence ratio F(max-min)/F0 at 10 µM;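 active = duplicate-averaged calcium fluorescence ratio at least three times the standard deviation of buffer wells, a nonspecific response in parental cells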
HEK293 Ca counter – calcium response in parental HEK293 cells, primary screen, counter-screen for MrgX1 allosteric activator project, cell-based, Fluo-4 calcium flux, duplicate | shares compounds with MrgX1 antag | Fluo-4 fluorescence ratio; stronger effect = higher value | fluorescence ratio F(max-min)/F0 at 10 µM | 0.4% of 4,000 active | AID 624114, 2012;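 active = calcium fluorescence ratio, averaged over duplicates, at least 3 SD of the buffer-well ratio, meaning a nonspecific response in receptor-free cells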;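 also: untransfected parental HEK293 lacking MrgX1 used as counterscreen for MrgX1 allosteric activators; fluorescence change taken during the second addition on a kinetic imager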
HEK293 Ca cntr2 – calcium response in parental HEK293 cells, primary screen, counter-screen for MrgX1 agonist project, cell-based, Fluo-4 calcium flux, duplicate, agonist mode; 8.7% of 4,000 active; Fluo-4 calcium fluorescence (FDSS); stronger effect = higher value; shares compounds with MrgX1 antag; fluorescence ratio F(max-min)/F0 at 10 µM;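 active = calcium fluorescence ratio at least three times the spread of buffer wells, meaning a non-specific response in parental cells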
* = called active by the depositor; i = inactive; x = not tested or not shown.

SMILES	RGS4 block	MrgX1 antag	MrgX1 agonist	MrgX1 PAM	RGS4 pot	MrgX1 PAM conf	HEK293 Ca flux	HEK293 Ca counter	HEK293 Ca cntr2
COc1cc(CNn2cn[nH]c2=S)cc(Br)c1OCc1ccccc1F	i	i	i	6.47*	i	i	i	i	i
CC(=O)Oc1ccc(N2C(=O)C3C4C=CC(CO)(O4)C3C2=O)cc1 (centres undefined)	i	i	i	i	i	x	x	x	x
COCCCNC(=O)C1CCC(CNS(=O)(=O)c2ccc3c(c2)N(C(C)=O)CCO3)CC1 (centres undefined)	i	i	i	i	i	x	x	x	x
Oc1ccccc1-c1cc(-c2ccc3c(c2)OCCO3)n[nH]1	i	i	i	6.92*	i	i	i	i	i
Cn1c(=O)[nH]c(=O)c2c1nc(N1CCNCC1)n2Cc1ccccc1Cl	i	i	i	10.4*	i	i	i	i	i
O=C(OCC(=O)N1CCCC1)c1ccc(S(=O)(=O)Nc2ccccc2)cc1	i	i	i	12.2*	i	i	i	i	i
O=C(NCCCNC(=O)c1ccc(-c2cc(Cl)ccc2Cl)o1)c1cnccn1	i	i	i	17.7*	i	19.6%*	i	i	i
O=C(COc1ccccc1)N1CCN=C1SCc1ccc(F)cc1	i	i	i	8.59*	i	i	i	i	i
CCCCCCn1c(N2CCCC2)nc2c1c(=O)[nH]c(=O)n2C	i	i	i	11.9*	i	9.9%*	i	i	i
Cc1cc(C)c(S(=O)(=O)NCCc2ccccc2)c(C)c1	i	i	i	9.71*	i	i	i	i	i
O=C(NCCc1cn2ccccc2n1)c1cc(COc2ccc3ncccc3c2)on1	i	i	i	8.93*	i	5.7%*	i	i	i
Cc1c(CCOC(=O)c2cc([N+](=O)[O-])cc([N+](=O)[O-])c2)sc[n+]1CC(=O)c1ccccc1	i	i	i	i	i	x	x	x	x
CCOC(=O)Cc1csc(NC(=O)c2ccc(Br)o2)n1	i	i	i	16.5*	i	i	i	i	i
Fc1ccc(Nc2ncnc3sc4c(c23)CCC4)cc1	i	i	i	6.9*	i	i	i	i	i
COc1cc(/C=C/C(=O)OCC(=O)NC(=O)NC(C)C)ccc1O	i	i	i	i	i	x	x	x	x
CCCN(CC(=O)Nc1ccccc1OC)C(=O)c1cccc(S(=O)(=O)Nc2ccc(OC)cc2)c1	i	i	i	i	i	x	x	x	x
CCC1(C)Cc2ccccc2-c2nc(NCCCO)n(C)c(=O)c21 (centres undefined)	i	i	i	i	i	x	x	x	x
O=C(O)[C@H](Cc1ccccc1)NC(=O)N1CCN(c2ccccc2)CC1	i	i	i	i	i	x	x	x	x
Cc1ccc(NC(=O)CSc2nnc(C3CC3)n2N)cc1S(=O)(=O)N1CCOCC1	i	i	i	7.93*	i	i	i	i	i
Clc1cc(CSc2ccccc2)nc(-c2ccccc2)n1	i	i	i	i	i	x	x	x	x
CC(C(=O)NC1CCCCC1)N(Cc1ccccc1)C(=O)c1snc(C(N)=O)c1N (centres undefined)	i	i	i	i	i	x	x	x	x
CC(=O)Nc1sc(N/N=C/c2ccccc2)nc1-c1ccc(C)cc1	i	i	i	i	i	x	x	x	x
O=c1oc(-c2ccccc2)nc2sc3c(c12)CCCC3	i	i	i	13.1*	i	i	i	i	i
CC1CCN(C(=O)COc2ccc3ccccc3c2Br)CC1	i	i	i	6.51*	i	i	i	i	i
N#CC1=C(N)Oc2cc(O)c(Cl)cc2C1c1ccccc1F (centres undefined)	i	i	i	i	i	x	x	x	x
SMILES	RGS4 block	MrgX1 antag	MrgX1 agonist	MrgX1 PAM	RGS4 pot	MrgX1 PAM conf	HEK293 Ca flux	HEK293 Ca counter	HEK293 Ca cntr2
CCNc1nc(Oc2ccc(OC)cc2)cc(C(F)(F)F)n1	i	i	i	10.1*	i	i	i	i	i
COc1ccccc1CCC(=O)Nc1ncc(C)s1	i	i	i	i	i	x	x	x	x
O=C(Nc1ccc(Br)cc1)C1OCCc2ccccc21 (centres undefined)	i	i	i	10.7*	i	i	i	i	i
C[C@@H]1NC(=O)c2cc([N+](=O)[O-])cc(I)c2OCC[C@@H](C(=O)NC(CC(=O)O)C(N)=O)NC(=O)[C@H](CCC(=O)O)NC1=O (some centres undefined)	x	i	i	i	x	x	x	x	x
O=C(O)c1cccc(N2C(=O)c3ccc4c5c(ccc(c35)C2=O)C(=O)N(c2cccc(C(=O)O)c2)C4=O)c1	i	i	i	6.99*	i	i	i	i	i
COc1ccccc1NS(=O)(=O)c1cc(-c2cnc(C3CC3)o2)ccc1C	i	i	i	14*	i	i	i	i	i
COc1ccc(-n2nc(C(=O)NCC(=O)NCCCN3CCOCC3)c3ccccc3c2=O)c(OC)c1	i	i	i	i	i	x	x	x	x
COc1ccc2[nH]c(=O)c(CN(Cc3nnnn3Cc3ccco3)C3CCCCC3)cc2c1	i	i	i	9.28*	i	i	i	i	i
COc1cccc(NC(=O)c2sc3ncn(CC(=O)N4CCN(c5ccccn5)CC4)c(=O)c3c2C)c1	i	i	i	i	i	x	x	x	x
COc1cc(NC(=O)C2CCCC2)c(OC)cc1Cl	i	i	i	6.59*	i	i	i	i	i
COc1ccc(C(=O)C2CCN(CC(=O)Nc3ccc(OC)cc3OC)CC2)cc1	i	i	i	7.46*	i	i	i	i	i

Screening results (PubChem)
